Measured values taken from PubChem BioAssay AID588679 (Southern Research Specialized Biocontainment Screening …, 2011).
Calls of active or inactive are those of the source.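 Rule for the calls: active = inhibition of 30% or more at any tested concentration; inactive = the rest.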

These molecules were tested against M17 leucyl aminopeptidase (Plasmodium falciparum 3D7) (assay: Inhibition of P. falciparum M17 aminopeptidase – biochemical, QFRET, counter-screen for PfM18AAP inhibitor project, dose response (AID 588679)). Conditions: recombinant PfM17LAP, H-Leu-NHMec fluorogenic cleavage.
Summary of the method: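 material = recombinant P. falciparum M17 aminopeptidase | times = enzyme reaction for 90 min at room temperature | detection = fluorescence, ex 370 nm, em 460 nm | repeats = each concentration tested in triplicate | dosing = Ten-concentration series with 100 µM top dose | read-out = percent inhibition normalized to controls, IC50 from logistic fit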
`O=c1ccc2cc(O)c(O)cc2o1` gave an IC50 of 35.3 µM. Molecule `Oc1ccc(CCNc2cccc3ccccc23)cc1O` has an IC50 of 26.9 µM. `O=c1cc(CN2CCN(Cc3ccccc3)CC2)c2ccc(O)c(O)c2o1` showed an IC50 of 94 µM. Molecule `Oc1ccc(CCNc2ccc3ccccc3c2)cc1O` has an IC50 of 39.7 µM. In the case of `Oc1ccc(CCN2CCc3ccccc3C2)cc1O`, the IC50 is reported as 58.6 µM. `CN(CCc1ccc(O)c(O)c1)c1ccnc2ccccc12` showed an IC50 of 18 µM. `Oc1ccc(-c2csc(Cc3cc4ccccc4[nH]3)n2)cc1O` was tested, and the IC50 was 22 µM. `Cc1nc(NCCc2ccc(O)c(O)c2)c2c3c(sc2n1)CCC3` showed an IC50 of 25.3 µM. In the case of `Cc1ccc(-c2nc(-c3ccc(O)c(O)c3)cs2)cc1`, the IC50 is reported as 21.1 µM. `O=S1(=O)c2ccccc2-c2cc(-c3nc(-c4ccc(O)c(O)c4)[nH]c3-c3ccccc3)ccc21` showed an IC50 of 20 µM. Work on `O=C1OCCN1CCc1nc(-c2ccc(O)c(O)c2)cs1` yielded an IC50 of 37 µM. `Oc1ccc(CCNc2cncc3ccccc23)cc1O` showed an IC50 of 26.6 µM. Molecule `CCC(C)c1ccc(N)c(O)c1` (configuration not stated) has an IC50 of 37.6 µM. `Nc1cc(C(=O)c2ccccc2)ccc1O` was tested, and the IC50 was 31.4 µM. `Cc1c(-c2ccccc2)[nH]c(-c2ccc(O)c(O)c2)[n+]1O` was tested, and the IC50 was 69.2 µM. Molecule `CCOc1cccc(-c2nc(-c3ccc(O)c(O)c3)cs2)c1` has an IC50 of 23.5 µM. Molecule `Oc1ccc(CCNc2c3c(nc4ccccc24)CCCC3)cc1O` has an IC50 of 61.8 µM. Molecule `CC(C)(C)C(=O)OCc1nc(-c2ccc(O)c(O)c2)cs1` has an IC50 of 29.4 µM. With `Oc1ccc(CCNC(c2ccccc2)c2ccccc2)cc1O` the IC50 was 46.8 µM.

Same assay, conditions: recombinant PfM17LAP, H-Leu-NHMec fluorogenic cleavage; at 50 µM (top of the series)
For `O=C(O)CCCNc1c2ccccc2nc2ccccc12`, the inhibition was “inactive”. `O=C(O)CCCCNc1c2ccccc2nc2ccccc12` was tested, and the inhibition was “inactive”.

Same assay, conditions: recombinant PfM17LAP, H-Leu-NHMec fluorogenic cleavage; at 100 µM (top of the series)
With `CCC(C)C(=O)Nc1ccccc1O` (configuration not stated) the inhibition was “inactive”. `COc1ccc(-c2csc(-c3ccccc3OC)n2)cc1OC` was tested, and the inhibition was “inactive”. For `NCc1cc2c3c(c(=O)oc2c(O)c1O)CCC3`, the inhibition was “inactive”. In the case of `COc1ccc(CCN2CCN(C)CC2)cc1OC`, the inhibition is reported as “inactive”. `O=C(c1ccco1)N1CCN(Cc2cc(=O)c(O)co2)CC1` was tested, and the inhibition was “inactive”. `Oc1ccc(CCNc2c3ccccc3nc3ccccc23)cc1` was tested, and the inhibition was “inactive”. With `Cc1c(OCc2ccccc2)c(=O)ccn1CCNc1c2ccccc2nc2ccccc12` the inhibition was “inactive”. In the case of `COc1ccc(CCNc2c3ccccc3nc3ccccc23)cc1OC`, the inhibition is reported as “inactive”. In the case of `COc1ccc(CCNc2cncc3ccccc23)cc1OC`, the inhibition is reported as “inactive”. For `COc1ccc(CCNc2ccc3ccccc3c2)cc1OC`, the inhibition was “inactive”. For `O=C(c1ccco1)N1CCN(Cc2cc(=O)c(O)c[nH]2)CC1`, the inhibition was “inactive”. In the case of `COc1ccc(CCNc2ccnc3ccccc23)cc1OC`, the inhibition is reported as “inactive”. For `COc1cccc(-c2nc(-c3ccc(OC)c(OC)c3)cs2)c1`, the inhibition was “inactive”. For `COc1ccc(CCCNc2c3ccccc3nc3ccccc23)cc1OC`, the inhibition was “inactive”. In the case of `COc1ccc2c(c1)C(=O)C(N)CC2` (configuration not stated), the inhibition is reported as “inactive”. With `COc1ccc(CCNc2ccncc2)cc1OC` the inhibition was “inactive”. In the case of `COc1ccc(CCN2CCc3ccccc3C2)cc1OC`, the inhibition is reported as “inactive”. With `O=c1cc(CO)oc(CN2CCCCC2)c1O` the inhibition was “inactive”. For `COc1ccc(CC(=O)O)cc1OC`, the inhibition was “inactive”. For `COc1ccc(CCNc2c3c(nc4ccccc24)CCCC3)cc1OC`, the inhibition was “inactive”. With `COc1ccc(CNc2c3ccccc3nc3ccccc23)cc1OC` the inhibition was “inactive”. In the case of `COc1ccc(CCN(C)c2ccncc2)cc1OC`, the inhibition is reported as “inactive”. For `COc1ccc(CCNC2CCN(Cc3ccccc3)CC2)cc1OC`, the inhibition was “inactive”. `Oc1ccc(CCCNc2c3ccccc3nc3ccccc23)cc1O` was tested, and the inhibition was “inactive”. In the case of `COc1cccc(CCNc2c3ccccc3nc3ccccc23)c1`, the inhibition is reported as “inactive”. In the case of `COc1ccc(-c2nc(-c3ccccc3)c(-c3ccccc3)[nH]2)cc1OC`, the inhibition is reported as “inactive”. `CCC(C)C(=O)Nc1ccccc1N` (configuration not stated) was tested, and the inhibition was “inactive”. `COc1ccc(CCC(=O)O)cc1OC` was tested, and the inhibition was “inactive”. For `NCCNc1c2ccccc2nc2ccccc12`, the inhibition was “inactive”. `COc1ccc(CCN(C)c2ccnc3ccccc23)cc1OC` was tested, and the inhibition was “inactive”. `COc1ccc(CCNc2cccc3ccccc23)cc1OC` was tested, and the inhibition was “inactive”. In the case of `COc1ccc(CCN(C)CCc2ccccc2)cc1OC`, the inhibition is reported as “inactive”. In the case of `COc1ccc(-c2csc(-c3ccccc3)n2)cc1OC`, the inhibition is reported as “inactive”. `O=C1c2ccc3c4c(ccc(c24)C(=O)N1O)CC3` was tested, and the inhibition was “inactive”. For `COc1ccc(CCNC2CCN(C)CC2)cc1OC`, the inhibition was “inactive”. `Cc1c(O)c(=O)ccn1CCNc1c2ccccc2nc2ccccc12` was tested, and the inhibition was “inactive”.
